The values that follow come from ChEMBL document CHEMBL3352663, “Inhibition of group IVA cytosolic phospholipase A2 by thiazolyl ketones in vitro, ex vivo, and in vivo” (J Med Chem, 2014).

Assay [1] deals with Mus musculus. Kind of assay: Antiinflammatory activity in DBA/1 mouse […] model assessed as reduction in articular cavity at 7.5 mg/kg, ip treatment started on day 21 after second […] measured on day 32. Further details: dose 7.5 mg/kg. It counts as functional, organism-based. The method in brief: (§1)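 Prophylactic collagen-induced arthritis in male DBA/1 mice. Bovine type II collagen (2 mg/mL) was emulsified 1:1 in Freund's complete adjuvant and 0.1 mL injected at the tail base on day 0, with a booster on day 21. Daily ip dosing in DMSO at 2 mL/Kg began 1 h before the booster. Arthritis index was scored through day 41. Histology groups were killed at day 32 after […] of dosing; hind paws were scored blind (0-5) for infiltration, hyperplasia and damage.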

Assay [2] has as its system Mus musculus. Kind of assay: Antiinflammatory activity in DBA/1 mouse […] model assessed as reduction in peripheral tissue inflammatory cell infiltration at 7.5 mg/kg, ip treatment started on day 21 after […] measured on day 32. It counts as functional, organism-based. Further details: dose 7.5 mg/kg. Summed up:
as §1

For assay [3], the system named is Mus musculus. As to the kind of experiment: Antiinflammatory activity in DBA/1 mouse […] assessed as reduction in capillary and synovial hyperplasia at 7.5 mg/kg, ip treatment started on day 21 after […] measured on day 32. The assay is classed as functional, organism-based. Also noted: dose 7.5 mg/kg. The method in brief:
as §1

In assay [4] the test system is Mus musculus. Kind of assay: Reduction in PGE2 level in DBA/1 mouse plasma at 0.3 mg/kg, ip by EIA analysis relative to control. It counts as functional, organism-based. Further details: dose 0.3 mg/kg. The method in brief:
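Plasma came from collagen-induced arthritic DBA/1 mice at termination, about 5 h after the last daily ip dose. Samples were diluted 1:1000-1:6000 in EIA buffer and incubated 18 h at 4 °C in a PGE2 EIA, read at OD550. Levels are expressed relative to DMSO-vehicle arthritic mice; n=10-11 per group, ±SD.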

In assay [5] the target is T1, Cytosolic phospholipase A2 (Homo sapiens) (UniProt P47712).
T1 sequence (whole entry): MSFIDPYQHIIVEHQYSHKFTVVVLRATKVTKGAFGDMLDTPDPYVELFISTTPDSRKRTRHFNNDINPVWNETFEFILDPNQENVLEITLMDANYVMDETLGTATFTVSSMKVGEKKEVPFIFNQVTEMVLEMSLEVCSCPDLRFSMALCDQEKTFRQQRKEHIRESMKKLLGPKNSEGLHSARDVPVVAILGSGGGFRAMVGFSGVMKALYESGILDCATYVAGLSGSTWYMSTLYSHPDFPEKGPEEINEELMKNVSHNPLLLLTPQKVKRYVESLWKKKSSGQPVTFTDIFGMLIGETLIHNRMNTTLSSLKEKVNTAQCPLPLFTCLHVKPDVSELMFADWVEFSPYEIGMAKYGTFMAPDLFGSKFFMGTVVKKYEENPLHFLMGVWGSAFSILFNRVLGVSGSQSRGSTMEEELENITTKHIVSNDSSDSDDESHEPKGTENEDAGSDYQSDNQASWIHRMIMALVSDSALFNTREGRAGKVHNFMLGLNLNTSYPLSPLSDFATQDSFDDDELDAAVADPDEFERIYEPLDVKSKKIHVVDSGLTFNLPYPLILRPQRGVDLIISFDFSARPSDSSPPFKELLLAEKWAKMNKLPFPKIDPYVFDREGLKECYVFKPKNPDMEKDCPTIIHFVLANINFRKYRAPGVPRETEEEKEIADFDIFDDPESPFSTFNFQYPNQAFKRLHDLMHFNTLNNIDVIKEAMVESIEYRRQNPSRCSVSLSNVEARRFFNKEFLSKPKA
Kind of assay: Inhibition of human recombinant GIVA cPLA2 using 400 uM Triton X-100/97 uM PAPC/1.8 uM 14C-labeled PAPC/3uM PIP2 substrate mixedmicelles. Summed up:
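Modified Dole assay of recombinant human GIVA cPLA2. Mixed micelles contained 400 µM Triton X-100, 97 µM PAPC, 1.8 µM 14C-PAPC and 3 µM PIP2 in 100 mM HEPES pH 7.5 with 90 µM CaCl2, 2 mM DTT and 0.1 mg/mL BSA. Percent inhibition was measured at 0.091 mole fraction inhibitor. XI(50) is the mole fraction giving 50% inhibition.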

For a further assay, the species on record is Homo sapiens. As to the kind of experiment: Inhibition of human recombinant GV sPLA2 using 400 uM Triton X-100/98.3 uM PAPC/1.7 uM 14C-labeled PAPC substrate mixedmicelles at 1 uM.
For assay [6], the target named is T1, Cytosolic phospholipase A2 (Homo sapiens). Kind of assay: Inhibition of human recombinant GIVA cPLA2 at 1 uM in vitro vesicle assay. The method in brief:
(§2)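 Recombinant human GIVA cPLA2 was preincubated with 1% DMSO ± inhibitor (80 s at 37 °C, then 10 min at 25 °C). Sonicated vesicles of 1-palmitoyl-2-[14C]arachidonyl-PC (0.2 μM) were added and incubated 1 h at 37 °C. The reaction was stopped with chloroform/methanol. Single-point tests used 1 µM inhibitor; IC50 determinations used 0-3 µM.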

Assay [7] has as its system SW982. Kind of assay: Inhibition of IL-1beta-induced arachidonic acid release in human SW982 cells using [3H]AA at 10 uM by liquid scintillation counting. As to conditions: for inhibition at 10 µM: SW982, 4 h. It counts as functional. Summed up: (§3)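 SW982 synovial sarcoma cells were serum-starved and labelled overnight with 3H-AA (0.4 µCi/mL) and 14C-OA (0.067 µCi/mL), then washed with PBS/fBSA. They were pretreated 1 h with inhibitor (10 µM single point, or 0-20 µM for IC50), then stimulated with IL-1β 10 ng/mL for 4 h. Released radioactivity was counted by scintillation relative to total incorporated label; DMSO served as vehicle; ≥3 independent experiments in triplicate.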

Assay [8] has as its system SW982. As to the kind of experiment: Inhibition of IL-1beta-induced arachidonic acid release in human SW982 cells using [3H]AA by liquid scintillation counting. The assay is classed as functional, cell-based. The method in brief: as §3
Assay [9] relates to SW982. Kind of assay: Inhibition of IL-1beta-induced oleic acid release in human SW982 cells using [3H]OA at 10 uM by liquid scintillation counting. The assay is classed as functional. As to conditions: SW982, 4 h.
The target in assay [10] is T1, Cytosolic phospholipase A2 (Homo sapiens). Kind of assay: Inhibition of human recombinant GIVA cPLA2 using 400 uM Triton X-100/97 uM PAPC/1.8 uM 14C-labeled PAPC/3uM PIP2 substrate mixedmicelles at 0.091 mole fraction.
Assay [11] relates to SW982. Kind of assay: Inhibition of IL-1beta-induced oleic acid release in human SW982 cells using [3H]OA at 0 to 20 uM by liquid scintillation counting. It counts as functional, cell-based.
Assay [12] addresses T2, Cytosolic phospholipase A2 (Homo sapiens, UniProt P47712).
T2 sequence (P47712 whole entry): T1 sequence (whole entry)
As to the kind of experiment: Inhibition of human recombinant GIVA cPLA2 in vitro vesicle assay. Summed up:
as §2

The mark [13] stands for this setting: Homo sapiens, SW982, 4 h, read-out: IC50.

Active and inactive are the calls of the source. The calls are words filed in the database; no cut-off is given here. Some results are limits rather than exact numbers.

For `CN(Cc1cnc2nc(N)nc(N)c2n1)c1ccc(C(=O)N[C@@H](CCC(=O)O)C(=O)O)cc1`, the inhibition result in the assay with Mus musculus [1], in the assay on Mus musculus [2] and in the assay on Mus musculus [3] was “inactive” throughout. For the same molecule, the inhibition entry in the assay on Mus musculus [4] is “Active”.

Turning to `CCCCCCCCc1ccc(OCC(=O)c2nc3ccccc3s2)cc1`, the XI50 (mole fraction) in [5] was found to be 0.06. Also, the inhibition in the assay filed under Homo sapiens was 55%; in assay [10] it was above 90%. In [6], the inhibition entry is “inactive”. For the same molecule, the inhibition at 10 µM is 71% with SW982 [7] and 35% in the assay with SW982 [9]. Besides, the IC50 with SW982 [8] (setting [13]) came out at 5.3 µM.

Turning to `CCCCCCCCc1ccc(OCC(=O)c2nccs2)cc1`, the XI50 (mole fraction) in assay [5] was 0.02. Besides, the inhibition in the assay listed under Homo sapiens is 46%; in assay [6], 43%; in [10], above 90%. In addition, in the assay with SW982 [7], the inhibition at 10 µM is above 90%. Moreover, the IC50 in the assay with SW982 [8] (setting [13]) amounted to 3.6 µM. Further, in the assay with SW982 [11], the inhibition entry is “inactive”.

Turning to `O=C(COc1ccccc1)c1nccs1`, the inhibition is 0% in the assay listed under Homo sapiens, 26% in [6] and 40% in assay [10]. In addition, the IC50 entry (in assay [12]; in the assay on SW982 [8] (sw982)) was “Not Active” each time. For the same molecule, the inhibition at 10 µM in the assay on SW982 [7] was 12%; in the assay on SW982 [9], 20%.

Regarding `CCCCCCCCCCCCOCC(=O)c1nc(CC(=O)OCC)cs1`, the values for the inhibition (in the assay filed under Homo sapiens; in assay [10]) were 55% and 49%, respectively. The inhibition entry (in assay [6]; in the assay with SW982 [7]; with SW982 [11]) was “inactive” in each case.

`O=C(COc1ccc(F)cc1)c1nccs1`: the inhibition came to 4% in the assay listed under Homo sapiens, 7% in assay [6] and 58% in assay [10]. Besides, the IC50 entry in assay [12] is on record as “Not Active”. Also, in the assay on SW982 [7], the inhibition result was “inactive”. The inhibition at 10 µM with SW982 [9] came out at 25%.

Turning to `CCCCCCCCCCCCOCC(=O)c1nc(C(=O)OCC)cs1`, the inhibition in the assay listed under Homo sapiens was 48%; in assay [6] it was 21%; in [10], 48%. The IC50 result (in assay [12]; with SW982 [8] (sw982)) was “Not Active” in each case. The molecule further came in with an inhibition at 10 µM in the assay on SW982 [7] of 9%. Besides, the inhibition entry in the assay with SW982 [11] was “inactive”.

As to `CCCCCCCCc1ccc(OCC(=O)c2nc(CC(=O)OCC)cs2)cc1`, the inhibition is 50% in the assay filed under Homo sapiens, 25% in assay [6] and 64% in assay [10]. For the same molecule, the IC50 result in [12] was “Not Active”; in the assay with SW982 [8] (setting [13]) it was 5 µM. Moreover, the results for the inhibition at 10 µM in the assay with SW982 [7] and in the assay with SW982 [9] were 71% and 20%, respectively.

Consider `O=C(COc1ccc(-c2ccccc2)cc1)c1nccs1`, for which the inhibition turned out to be 41% in the assay listed under Homo sapiens, 26% in assay [6] and 80% in assay [10]. The IC50 result is “Not Active” in assay [12] and 2.8 µM in the assay on SW982 [8] (setting [13]). Further, the inhibition at 10 µM in the assay with SW982 [7] was 73%; in the assay with SW982 [9], 25%.
